The values below come from ChEMBL document CHEMBL1157698, “Enhancing the intestinal absorption of molecules containing the polar guanidino functionality: a double-targeted prodrug approach” (J Med Chem, 2010).

Series [1] addresses T1, Serine hydrolase BPHL (Homo sapiens) (UniProt Q86WA6).
T1 sequence (whole entry): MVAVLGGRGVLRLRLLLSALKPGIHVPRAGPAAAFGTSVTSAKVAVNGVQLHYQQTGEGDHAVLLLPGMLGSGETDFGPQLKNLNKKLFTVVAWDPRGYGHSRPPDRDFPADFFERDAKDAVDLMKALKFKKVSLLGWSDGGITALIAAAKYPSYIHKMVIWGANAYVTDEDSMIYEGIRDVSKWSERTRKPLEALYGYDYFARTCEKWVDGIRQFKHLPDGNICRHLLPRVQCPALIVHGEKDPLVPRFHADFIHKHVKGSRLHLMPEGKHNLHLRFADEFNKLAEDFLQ
As to the kind of experiment: Ratio of Kcat to Km of human recombinant VACVase assessed as hydrolysis. The gist of the method: (§1)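 Recombinant human VACVase expressed in and purified from E. coli, stored at −80 °C, protein measured by Bio-Rad DC assay against BSA. Run in 50 mM HEPES pH 7.4 at 37 °C with 5 min buffer preincubation, enzyme added, then substrate to start. Michaelis-Menten fit; kcat = Vmax/[enzyme]0 using 28.83 kDa mass, active protein normalized to valacyclovir specific activity. Triplicate.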

Series [2] deals with HeLa. As to the kind of experiment: Drug uptake in human HeLa cells expressing hPEPT1 after 60 mins. It is filed as ADME, cell-based. Conditions: 1 h. The gist of the method: (§2)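 HeLa cells, with or without hPEPT1 adenovirus infection 3 days before assay, after 5 days' growth. Preincubated 15 min in pH 6.0 MES uptake buffer, then given 1 mM compound for 60 min at 37 °C. Cells washed in ice-cold DPBS, sonicated, TFA-precipitated (final 7%), supernatant read by HPLC and normalized to protein (nmol/mg). Donor solution stability by HPLC. Triplicate, mean ± SEM.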

For series [3], the system named is Caco-2. As to the kind of experiment: Stability in human Caco-2 cell homogenate after 2 hrs. The series is classed as ADME, cell-based. Conditions: caco-2, 2 h. An outline of the steps: (§3)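 Homogenates from HeLa or Caco-2 cells: NaCl-washed, collected in 10 mM phosphate pH 7.4, sonicated on ice, spun 10,000 rpm 10 min at 4 °C; supernatant adjusted to 500 μg/mL protein. Compound added from 200 mM DMSO stock at 37 °C.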

The subject of series [4] is HeLa. The series is described as follows: Stability in human HeLa cell homogenate after 2 hrs. The series is classed as ADME, cell-based. An outline of the steps:
as §3

Series [5] can be described thus: Chemical stability in pH 7.4 buffer after 2 hrs. The note with it: pH 7.4, 2 h. The series is classed as physicochemical. An outline of the steps:
(§4)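 Hydrolysis at 37 °C in pH 6.0 uptake buffer (140 mM NaCl, 5.4 mM KCl, 1.8 mM CaCl2, 0.8 mM MgSO4, 5 mM glucose, 25 mM MES) or 10 mM phosphate pH 7.4. Compound added from 200 mM DMSO stock. […] Triplicate, mean ± SEM.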

In another series the test system is hPEPT1. The series is described as follows: Drug uptake in human HeLa cells expressing hPEPT1 after 60 mins relative ro control. The series is classed as ADME, cell-based. The gist of the method: as §2
The target of series [6] is T2, Solute carrier family 15 member 1 (Homo sapiens, UniProt P46059).
T2 sequence (P46059 whole entry): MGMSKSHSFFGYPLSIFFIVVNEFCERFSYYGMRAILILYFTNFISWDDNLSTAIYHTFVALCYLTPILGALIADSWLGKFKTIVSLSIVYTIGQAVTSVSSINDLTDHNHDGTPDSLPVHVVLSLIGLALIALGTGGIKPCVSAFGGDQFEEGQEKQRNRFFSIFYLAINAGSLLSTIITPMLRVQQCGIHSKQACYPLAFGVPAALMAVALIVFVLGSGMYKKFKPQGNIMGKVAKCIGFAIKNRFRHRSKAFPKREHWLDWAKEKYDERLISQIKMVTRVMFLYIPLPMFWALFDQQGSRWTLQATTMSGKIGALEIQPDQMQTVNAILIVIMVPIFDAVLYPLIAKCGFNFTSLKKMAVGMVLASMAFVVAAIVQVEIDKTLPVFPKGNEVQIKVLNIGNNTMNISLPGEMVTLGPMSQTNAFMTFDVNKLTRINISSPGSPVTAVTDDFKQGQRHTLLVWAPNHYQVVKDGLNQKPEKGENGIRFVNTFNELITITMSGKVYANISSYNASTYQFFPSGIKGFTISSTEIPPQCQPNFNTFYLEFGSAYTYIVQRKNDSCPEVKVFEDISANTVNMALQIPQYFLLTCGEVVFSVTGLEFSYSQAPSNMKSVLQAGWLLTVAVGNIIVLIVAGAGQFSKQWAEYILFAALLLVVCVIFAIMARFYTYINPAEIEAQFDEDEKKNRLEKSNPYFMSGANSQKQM
As to the kind of experiment: Inhibition of human PEPT1-mediated [3H]Gly-Sar uptake in human HeLa cells. It is filed as cell-based. The gist of the method:
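HeLa cells grown 5 days, infected with hPEPT1 adenovirus 3 days before assay, washed in pH 6.0 MES uptake buffer. Incubated 30 min at 37 °C with 10 μM Gly-Sar (0.1 μM [3H]) plus test compound at 0.05–5 mM. Cells washed ice-cold, lysed in 0.1% SDS, scintillation counted. IC50 by nonlinear fit; n=4.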

Series [7] in a line: Chemical stability in pH 6 buffer after 2 hrs. It is filed as physicochemical. Conditions: pH 6, 2 h. The gist of the method: as §4
Series [8] has as its system HeLa. As to the kind of experiment: Drug uptake in human HeLa cells after 60 mins. It is filed as ADME, cell-based. Conditions: 1 h. An outline of the steps:
as §2

A short description of series [9]: Stability in apical side in human Caco-2 cells at 120 mins by permeability study. It is filed as ADME, cell-based. The note with it: read-out: Stability. On the technique in general: Passage across Caco-2 layers is used to estimate intestinal permeability.
Series [10] can be described thus: Chemical stability assessed as half life of hydrolysis in pH 7.4 buffer. It is filed as physicochemical. The note with it: for t1/2: buffer. The gist of the method: as §4
The nature of series [11]: Stability in human HeLa cells after 60 mins. The series is classed as ADME, cell-based. The note with it: read-out: Stability. The gist of the method:
as §2

Series [12] concerns HeLa. The series is described as follows: Stability in human HeLa cell homogenate assessed as half life of hydrolysis. It is filed as ADME, cell-based. The gist of the method:
as §3

Series [13] is described as follows: Stability in human HeLa cells expressing hPEPT1 after 60 mins. It is filed as ADME, cell-based. Conditions: read-out: Stability. The gist of the method:
as §2

Series [14] has as its system Caco-2. The series is described as follows: Stability in human Caco-2 cell homogenate assessed as half life of hydrolysis. The series is classed as ADME, Colon. An outline of the steps: as §3
Substrate in series [15]: N=C(N)Nc1cccc(COC(=O)[C@@H](N)Cc2ccccc2)c1
As to the kind of experiment: (§5) Activity of human recombinant VACVase assessed as hydrolysis measured per ug of protein. An outline of the steps: as §1

Substrate in series [16]: CC(C)[C@H](N)C(=O)OCc1cccc(NC(=N)N)c1
The series is described as §5. The gist of the method: as §1

Substrate in series [17]: CC[C@H](C)[C@H](N)C(=O)OCc1cccc(NC(=N)N)c1
The series is described as §5. An outline of the steps:
as §1

Substrate in series [18]: CC(C)[C@H](N)C(=O)OCCOCn1cnc2c(=O)nc(N)[nH]c21
The series is described as §5. An outline of the steps:
as §1

Substrate in series [19]: N=C(N)Nc1cccc(COC(=O)[C@@H](N)Cc2ccccc2)c1
The series is described as follows: (§6) Activity of human recombinant VACVase assessed as hydrolysis. An outline of the steps: as §1

Substrate in series [20]: CC(C)[C@H](N)C(=O)OCc1cccc(NC(=N)N)c1
Described as §6. The gist of the method:
as §1

Substrate in series [21]: CC[C@H](C)[C@H](N)C(=O)OCc1cccc(NC(=N)N)c1
Described as §6. An outline of the steps: as §1

Substrate in series [22]: CC(C)[C@H](N)C(=O)OCCOCn1cnc2c(=O)nc(N)[nH]c21
The description is as §6. An outline of the steps: as §1

In the case of `CC(C)[C@H](N)C(=O)OCCOCn1cnc2c(=O)nc(N)[nH]c21`, in series [1], the Ratio came out at 850 mM⁻¹ s⁻¹.

Regarding `N=C(N)Nc1cccc(COC(=O)[C@@H](N)Cc2ccccc2)c1`, the Ratio in series [1] is 1660 mM⁻¹ s⁻¹.

On to `N=C(N)Nc1cccc(CO)c1` [[3-(hydroxymethyl)phenyl]guanidine], for which the figures for the Drug uptake with HeLa [2] and in the series with HeLa [8] were 5.5 nmol/mg and 3.8 nmol/mg, respectively. Further, the Stability result (with Caco-2 [3]; in the series on HeLa [4]; in series [5]; in [7]) was “Stable” throughout. The uptake ratio at 1 h with hPEPT1 was found to be 1.4. The IC50 in series [6] is > 3000 µM.

As for `CC[C@H](C)[C@H](N)C(=O)OCc1cccc(NC(=N)N)c1`, the Ratio in [1] was found to be 1580 mM⁻¹ s⁻¹.

For the molecule `CC(C)[C@@H](N)C(=O)OCc1cccc(NC(=N)N)c1`, the remaining at 2 h in series [9] came to 98.8%.

`NC(N)=Nc1cccc(COC(=O)[C@@H](N)Cc2ccccc2)c1`: the Drug uptake came to 14.8 nmol/mg in the series with HeLa [2] and 1.7 nmol/mg in the series on HeLa [8]. Also, the t1/2 is 4.363 h in series [10], < 0.083 h in the series with HeLa [12] and < 0.017 h in the series on Caco-2 [14]. Besides, the remaining at 1 h amounted to 87.2% in series [11] and 83.8% in [13]. Further, the remaining at 2 h in [9] is 3.9%. The uptake ratio at 1 h with hPEPT1 came out at 8.8. Also, the IC50 in [6] was found to be 2330 µM. Besides, in series [7], the Stability result is recorded as “Stable”.

As for `CC(C)[C@H](N)C(=O)OCCOCn1cnc2c(=O)[nH]c(N)nc21` [VALACYCLOVIR], the values for the Drug uptake with HeLa [2] and with HeLa [8] were 5.5 nmol/mg and < 0.2 nmol/mg, respectively. Also, in series [10] (pH 7.4 buffer), the half-life was 8.23 h. Moreover, the remaining at 1 h was 99.2% in series [11] and 96.8% in series [13]. Further, the remaining at 2 h in [9] stood at 94.7%. Also, the t1/2 in the series on HeLa [12] was found to be 2.37 h; with Caco-2 [14] it was 0.522 h. Besides, in series [6], the IC50 came to 1420 µM. Besides, in series [7], the Stability result is reported as “Stable”.

Turning to `CC(C)[C@H](N)C(=O)OCc1cccc(NC(=N)N)c1`, the Drug uptake in the series with HeLa [2] was 50.2 nmol/mg; with HeLa [8], < 2 nmol/mg. Besides, the t1/2 in series [10] amounted to 8.227 h; with HeLa [12] it was 0.338 h; with Caco-2 [14] it was 0.08 h. In addition, the remaining at 1 h in [11] stood at 98%; in series [13], 96.9%. The remaining at 2 h in [9] was determined as 86.5%. The uptake ratio at 1 h with hPEPT1 is > 25. Besides, the Ratio in [1] was 3370 mM⁻¹ s⁻¹. The molecule also had an IC50 in series [6] of 650 µM. In addition, the Stability result in series [7] is “Stable”.

On to `CC[C@H](C)[C@H](N)C(=O)OCc1cccc(N=C(N)N)c1`, for which the values for the Drug uptake in the series on HeLa [2] and in the series on HeLa [8] were 27.7 nmol/mg and < 2 nmol/mg, respectively. In addition, the t1/2 in series [10] amounted to 11.75 h; in the series on HeLa [12], 2.287 h; in the series with Caco-2 [14], 0.993 h. Further, the remaining at 1 h in series [11] amounted to 99%; in series [13], 98.7%. The remaining at 2 h in series [9] worked out at 96.6%. The uptake ratio at 1 h in the series with hPEPT1 is > 13. This molecule displayed an IC50 in series [6] of 630 µM. In addition, in [7], the Stability entry was “Stable”.

B1: Serine hydrolase BPHL (Homo sapiens), Q86WA6 (protein)
chain: T1 sequence (whole entry)
With B1, the Vmax in series [15] was determined as 718 nmol/min/µg; in series [16] it was 321 nmol/min/µg; in series [17], 30 nmol/min/µg; in series [18] it was 120 nmol/min. The Km stood at 207 µM in series [19], 46 µM in series [20], 9 µM in series [21] and 68 µM in series [22]. The kcat in series [19] worked out at 345 s⁻¹; in series [20], 154 s⁻¹; in series [21], 14 s⁻¹; in series [22] it was 58 s⁻¹.

The IC50 is the concentration needed to halve the response being measured. A higher IC50 goes with weaker potency in that assay. By half-life is commonly meant the time needed for the level to fall by half in the phase considered. A word on the Km: it is the substrate concentration at which the rate is half of its maximum. Broadly, the kcat is the number of substrate molecules converted per active site and unit of time at saturation.
